Values after ≈ are worked out from the molar mass of the structure shown.
Key:
Staphylococcus aureus [1] = test: Antibacterial activity against methicillin-susceptible Staphylococcus aureus ATCC 25923 at 5 ug after 18 to 20 hrs by CLSI disk diffusion assay; assay type: functional; conditions: read-out: DIZ
How it was run: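 Mueller-Hinton agar, 4 mm deep, swabbed with PBS-diluted overnight TSB culture (~10^8 CFU/mL). Paper disk (6 mm) loaded with compound in DMSO, incubated 37 °C in ambient air. Complete inhibition zone diameter read from plate back with callipers; 6 mm means no inhibition. At least three independent experiments, mean with standard error.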

Staphylococcus aureus [2] = test: Antibacterial activity against methicillin-susceptible Staphylococcus aureus ATCC 29213 after 20 hrs by CLSI microdilution assay; assay type: functional; conditions: ATCC 29213, 20 h
Staphylococcus aureus [3] = test: Bactericidal activity against methicillin-susceptible Staphylococcus aureus ATCC 29213 preincubated for 20 hrs followed by agar plating and measured after 18 to 20 hrs; assay type: functional
How it was run: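 Broth microdilution per CLSI guideline. Compounds diluted 2-fold in MHB from 100 mM DMSO stocks. Inoculum ~10^5 CFU/mL final, from overnight TSB culture diluted in PBS. Plates incubated at 37 °C. Wells without growth by optical density spread on TSA and incubated at 37 °C. MBC is the lowest concentration giving no colonies. At least triplicate.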

Staphylococcus aureus [4] = test: Bactericidal activity against methicillin-resistant Staphylococcus aureus USA300 preincubated for 20 hrs followed by agar plating and measured after 18 to 20 hrs; assay type: functional
How it was run: (§1)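 MBC taken from broth microdilution (final about 10^5 CFU/mL, Mueller-Hinton broth, 37 °C for 20 h). Clear wells (basal optical density) were spread on TSA plates and incubated at 37 °C for 18–20 h. The lowest concentration giving no colonies is reported. At least triplicate.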

Staphylococcus aureus [5] = test: Antibacterial activity against methicillin-resistant Staphylococcus aureus USA300 at 5 ug after 18 to 20 hrs by CLSI disk diffusion assay; assay type: functional; conditions: read-out: DIZ
How it was run: (§2)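 Disk diffusion on 4 mm Mueller-Hinton agar swabbed with about 10^8 CFU/mL suspension in PBS; 6 mm paper disk loaded with 5 µg compound in DMSO; 37 °C ambient air for 18–20 h; diameter of the complete inhibition zone measured in mm with callipers from the plate back; at least three independent experiments, mean with standard error; 6 mm means no inhibition.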

Staphylococcus aureus [6] = test: Antibacterial activity against hospital-associated methicillin-resistant Staphylococcus aureus COL at 5 ug after 18 to 20 hrs by CLSI disk diffusion assay; assay type: functional; conditions: read-out: DIZ; how it was run: as §2
Staphylococcus aureus [7] = test: Antibacterial activity against hospital-associated methicillin-resistant Staphylococcus aureus COL after 20 hrs by CLSI microdilution assay; assay type: functional
Staphylococcus aureus [8] = test: Antibacterial activity against methicillin-resistant Staphylococcus aureus USA300 after 20 hrs by CLSI microdilution assay; assay type: functional; conditions: USA300, 20 h
Staphylococcus aureus [9] = test: Bactericidal activity against hospital-associated methicillin-resistant Staphylococcus aureus COL preincubated for 20 hrs followed by agar plating and measured after 18 to 20 hrs; assay type: functional; how it was run: as §1
A549 = test: Cytotoxicity against human A549 cells after 24 to 48 hrs by fluorescence-based assay; assay type: cell-based
How it was run: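 A549 cells, ~10^4 per well in DMEM, given 2-fold serial dilutions of compound (DMSO stock diluted in DMEM). Incubated at 37 °C, 5% CO2. PrestoBlue added for 1 h, then fluorescence read at excitation 535 nm and emission 610 nm as a measure of viable cells.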

Staphylococcus aureus [10] = test: Synergistic antibacterial activity against methicillin-susceptible Staphylococcus aureus ATCC 29213 in presence of TMP-Br after 20 hrs by broth microdilution-based checkerboard titration assay; assay type: functional
Staphylococcus aureus [11] = test: Synergistic antibacterial activity against methicillin-resistant Staphylococcus aureus USA300 in presence of TMP-Br after 20 hrs by broth microdilution-based checkerboard titration assay; assay type: functional
Staphylococcus aureus [12] = test: Synergistic antibacterial activity against hospital-associated methicillin-resistant Staphylococcus aureus COL in presence of TMP-Cl after 20 hrs by broth microdilution-based checkerboard titration assay; assay type: functional
Staphylococcus aureus [13] = test: Synergistic antibacterial activity against methicillin-susceptible Staphylococcus aureus ATCC 29213 in presence of TMP-Cl after 20 hrs by broth microdilution-based checkerboard titration assay; assay type: functional
Staphylococcus aureus [14] = test: Synergistic antibacterial activity against methicillin-resistant Staphylococcus aureus USA300 in presence of TMP after 20 hrs by broth microdilution-based checkerboard titration assay; assay type: functional
Staphylococcus aureus [15] = test: Potentiation of TMP-Br-mediated antibacterial activity against hospital-associated methicillin-resistant Staphylococcus aureus COL assessed as TMP-Br MIC after 20 hrs by CLSI microdilution assay (reference value: 5 microg/ml); assay type: functional
Staphylococcus aureus [16] = test: microbe, parasite or virus in culture; assay type: functional; conditions: ATCC 29213, 20 h
Staphylococcus aureus [17] = test: microbe, parasite or virus in culture; assay type: functional; conditions: ATCC 29213, 20 h; remark: listed apart in the source
Staphylococcus aureus [18] = test: Potentiation of TMP-Cl-mediated antibacterial activity against methicillin-resistant Staphylococcus aureus USA300 assessed as TMP-Cl MIC after 20 hrs by CLSI microdilution assay (reference value: 2.50 microg/ml); assay type: functional; conditions: USA300, 20 h
Staphylococcus aureus [19] = test: Synergistic antibacterial activity against methicillin-resistant Staphylococcus aureus USA300 in presence of TMP-I after 20 hrs by broth microdilution-based checkerboard titration assay; assay type: functional
Staphylococcus aureus [20] = test: Potentiation of TMP-I-mediated antibacterial activity against hospital-associated methicillin-resistant Staphylococcus aureus COL assessed as TMP-I MIC after 20 hrs by CLSI microdilution assay (reference value: 2.50 microg/ml); assay type: functional
Staphylococcus aureus [21] = test: microbe, parasite or virus in culture; assay type: functional; conditions: USA300, 20 h
Staphylococcus aureus [22] = test: Synergistic antibacterial activity against methicillin-resistant Staphylococcus aureus USA300 in presence of TMP-Cl after 20 hrs by broth microdilution-based checkerboard titration assay; assay type: functional
Staphylococcus aureus [23] = test: Synergistic antibacterial activity against hospital-associated methicillin-resistant Staphylococcus aureus COL in presence of TMP after 20 hrs by broth microdilution-based checkerboard titration assay; assay type: functional
Staphylococcus aureus [24] = test: Potentiation of TMP-Cl-mediated antibacterial activity against hospital-associated methicillin-resistant Staphylococcus aureus COL assessed as TMP-Cl MIC after 20 hrs by CLSI microdilution assay (reference value: 5 microg/ml); assay type: functional
Staphylococcus aureus [25] = test: microbe, parasite or virus in culture; assay type: functional; conditions: ATCC 29213, 20 h; remark: listed apart in the source
Staphylococcus aureus [26] = test: microbe, parasite or virus in culture; assay type: functional; conditions: USA300, 20 h; remark: listed apart in the source
Staphylococcus aureus [27] = test: Synergistic antibacterial activity against hospital-associated methicillin-resistant Staphylococcus aureus COL in presence of TMP-Br after 20 hrs by broth microdilution-based checkerboard titration assay; assay type: functional
Staphylococcus aureus [28] = test: Synergistic antibacterial activity against hospital-associated methicillin-resistant Staphylococcus aureus COL in presence of TMP-I after 20 hrs by broth microdilution-based checkerboard titration assay; assay type: functional
Staphylococcus aureus [29] = test: Synergistic antibacterial activity against methicillin-susceptible Staphylococcus aureus ATCC 29213 in presence of TMP-I after 20 hrs by broth microdilution-based checkerboard titration assay; assay type: functional
Staphylococcus aureus [30] = test: microbe, parasite or virus in culture; assay type: functional; conditions: ATCC 29213, 20 h; remark: listed apart in the source
Staphylococcus aureus [31] = test: Synergistic antibacterial activity against methicillin-susceptible Staphylococcus aureus ATCC 29213 in presence of TMP after 20 hrs by broth microdilution-based checkerboard titration assay; assay type: functional
Staphylococcus aureus [32] = test: Potentiation of TMP-mediated antibacterial activity against hospital-associated methicillin-resistant Staphylococcus aureus COL assessed as TMP MIC after 20 hrs by CLSI microdilution assay (reference value: 5 microg/ml); assay type: functional
Staphylococcus aureus [33] = test: microbe, parasite or virus in culture; assay type: functional; conditions: USA300, 20 h; remark: listed apart in the source
Staphylococcus aureus [34] = test: Synergistic antibacterial activity against methicillin-susceptible Staphylococcus aureus ATCC 29213 assessed as fractional inhibitory concentration index in presence of sulfamethoxazole after 18 hrs by broth microdilution-based checkerboard titration assay; assay type: functional
Staphylococcus aureus [35] = test: Synergistic antibacterial activity against hospital-associated methicillin-resistant Staphylococcus aureus COL in presence of sulfamethoxazole after 20 hrs by broth microdilution-based checkerboard titration assay; assay type: functional
Staphylococcus aureus [36] = test: Potentiation of sulfamethoxazole-mediated antibacterial activity against methicillin-susceptible Staphylococcus aureus ATCC 29213 assessed as sulfamethoxazole MIC after 20 hrs by CLSI microdilution assay (reference value: 100 microg/ml); assay type: functional; conditions: ATCC 29213, 20 h
Staphylococcus aureus [37] = test: Potentiation of sulfamethoxazole-mediated antibacterial activity against hospital-associated methicillin-resistant Staphylococcus aureus COL assessed as sulfamethoxazole MIC after 20 hrs by CLSI microdilution assay (reference value: 200 microg/ml); assay type: functional
Staphylococcus aureus [38] = test: Synergistic antibacterial activity against hospital-associated methicillin-resistant Staphylococcus aureus COL assessed as fractional inhibitory concentration index in presence of sulfamethoxazole after 18 hrs by broth microdilution-based checkerboard titration assay; assay type: functional
Staphylococcus aureus [39] = test: Synergistic antibacterial activity against methicillin-resistant Staphylococcus aureus USA300 assessed as fractional inhibitory concentration index in presence of sulfamethoxazole after 18 hrs by broth microdilution-based checkerboard titration assay; assay type: functional
Staphylococcus aureus [40] = test: Synergistic antibacterial activity against methicillin-susceptible Staphylococcus aureus ATCC 29213 in presence of sulfamethoxazole after 20 hrs by broth microdilution-based checkerboard titration assay; assay type: functional
Staphylococcus aureus [41] = test: Potentiation of sulfamethoxazole-mediated antibacterial activity against methicillin-resistant Staphylococcus aureus USA300 assessed as sulfamethoxazole MIC after 20 hrs by CLSI microdilution assay (reference value: 100 microg/ml); assay type: functional; conditions: USA300, 20 h
Staphylococcus aureus [42] = test: Synergistic antibacterial activity against methicillin-resistant Staphylococcus aureus USA300 in presence of sulfamethoxazole after 20 hrs by broth microdilution-based checkerboard titration assay; assay type: functional

COc1ccc(Cc2cnc(N)nc2N)cc1OC [DIAVERIDINE]
zone of inhibition at 5 µg/disc (Staphylococcus aureus [1]): 8.81 mm | MIC (Staphylococcus aureus [2]): 5 µg/mL (≈ 19.2 µM) | MBC (Staphylococcus aureus [3]): 5 µg/mL (≈ 19.2 µM) | MBC (Staphylococcus aureus [4]): 10 µg/mL (≈ 38.4 µM) | zone of inhibition at 5 µg/disc (Staphylococcus aureus [5]): 6 mm | zone of inhibition at 5 µg/disc (Staphylococcus aureus [6]): 6 mm | MIC (Staphylococcus aureus [7]): 10 µg/mL (≈ 38.4 µM) | MIC (Staphylococcus aureus [8]): 5 µg/mL (≈ 19.2 µM) | MBC (Staphylococcus aureus [9]): 20 µg/mL (≈ 76.8 µM) | IC50 (A549): > 1 mM

Cc1cc(NS(=O)(=O)c2ccc(N)cc2)no1 [SULFAMETHOXAZOLE]
FIC (Staphylococcus aureus [10]): 0.06 | FIC (Staphylococcus aureus [11]): 0.12 | FIC (Staphylococcus aureus [12]): 0.06 | FIC (Staphylococcus aureus [13]): 0.06 | FIC (Staphylococcus aureus [14]): 0.06 | MIC (Staphylococcus aureus [2]): 100 µg/mL (≈ 395 µM) | MIC (Staphylococcus aureus [15]): 0.31 µg/mL | MIC (Staphylococcus aureus [16]): 0.08 µg/mL (≈ 0.316 µM) | MIC (Staphylococcus aureus [17]): 0.08 µg/mL (≈ 0.316 µM) | MIC (Staphylococcus aureus [18]): 0.16 µg/mL | MIC (Staphylococcus aureus [7]): 200 µg/mL (≈ 790 µM) | FIC (Staphylococcus aureus [19]): 0.06 | MIC (Staphylococcus aureus [20]): 0.16 µg/mL | MIC (Staphylococcus aureus [21]): 0.08 µg/mL (≈ 0.316 µM) | FIC (Staphylococcus aureus [22]): 0.06 | FIC (Staphylococcus aureus [23]): 0.06 | MIC (Staphylococcus aureus [24]): 0.31 µg/mL | MIC (Staphylococcus aureus [25]): 0.08 µg/mL (≈ 0.316 µM) | MIC (Staphylococcus aureus [26]): 0.08 µg/mL (≈ 0.316 µM) | FIC (Staphylococcus aureus [27]): 0.06 | FIC (Staphylococcus aureus [28]): 0.06 | FIC (Staphylococcus aureus [29]): 0.06 | MIC (Staphylococcus aureus [30]): 0.08 µg/mL (≈ 0.316 µM) | FIC (Staphylococcus aureus [31]): 0.06 | MIC (Staphylococcus aureus [8]): 100 µg/mL (≈ 395 µM) | MIC (Staphylococcus aureus [32]): 0.31 µg/mL | MIC (Staphylococcus aureus [33]): 0.16 µg/mL (≈ 0.632 µM)

COc1cc(Cc2cnc(N)nc2N)cc(OC)c1OC [TRIMETHOPRIM]
zone of inhibition at 5 µg/disc (Staphylococcus aureus [1]): 20.2 mm | MIC (Staphylococcus aureus [2]): 1.25 µg/mL (≈ 4.31 µM) | MBC (Staphylococcus aureus [3]): 1.25 µg/mL (≈ 4.31 µM) | fractional inhibitory concentration index (FICI) (Staphylococcus aureus [34]): 0.12 | MBC (Staphylococcus aureus [4]): 2.5 µg/mL (≈ 8.61 µM) | FIC (Staphylococcus aureus [35]): 0.06 | zone of inhibition at 5 µg/disc (Staphylococcus aureus [5]): 22.8 mm | zone of inhibition at 5 µg/disc (Staphylococcus aureus [6]): 6 mm | MIC (Staphylococcus aureus [7]): 5 µg/mL (≈ 17.2 µM) | MIC (Staphylococcus aureus [36]): 6.25 µg/mL | MIC (Staphylococcus aureus [37]): 12.5 µg/mL | fractional inhibitory concentration index (FICI) (Staphylococcus aureus [38]): 0.12 | MIC (Staphylococcus aureus [8]): 1.25 µg/mL (≈ 4.31 µM) | fractional inhibitory concentration index (FICI) (Staphylococcus aureus [39]): 0.12 | MBC (Staphylococcus aureus [9]): 10 µg/mL (≈ 34.4 µM) | FIC (Staphylococcus aureus [40]): 0.06 | MIC (Staphylococcus aureus [41]): 6.25 µg/mL | FIC (Staphylococcus aureus [42]): 0.06

Source: ChEMBL document CHEMBL4270522, “Halogenated trimethoprim derivatives as multidrug-resistant Staphylococcus aureus therapeutics” (Bioorg Med Chem, 2018)
